The values below come from ChEMBL document CHEMBL1212801, “Inhibitor resistance in the KPC-2 beta-lactamase, a preeminent property of this class A beta-lactamase” (Antimicrob Agents Chemother, 2010).

pKi: −log10 of the molar value. In brackets after ≈: the same amount, converted by molar mass. Activity calls are given as the source filed them. No cut-off for these calls is given here.

For assay [1], the system named is Escherichia coli str. K-12 substr. DH10B. Put plainly: Km for Escherichia coli DH10B beta-lactamase KPC-2.
For assay [2] the test system is unchanged. Put plainly: Ratio of Kinact to Km for Escherichia coli DH10B beta-lactamase KPC-2.
The test system is the same in assay [3]. Put plainly: Ratio of Kcat to Kinact for Escherichia coli DH10B beta-lactamase KPC-2.
Assay [4] has the same test system. As to the kind of experiment: Inhibition of Escherichia coli DH10B beta-lactamase KPC-2 assessed as residual activity at 25 to 200 uM after 24 hrs by diode array spectrophotometry.
For assay [5] the test system is unchanged. As to the kind of experiment: Inhibition of Escherichia coli DH10B beta-lactamase KPC-2 at 0.025 mM by UVD spectroscopy.
For assay [6] the test system is unchanged. As to the kind of experiment: Inhibition of Escherichia coli DH10B beta-lactamase KPC-2 assessed as residual activity at 25 to 200 uM after 24 hrs by diode array spectrophotometry; values are per cent of control.
The test system is the same in assay [7]. Put plainly: Inhibition of Escherichia coli DH10B beta-lactamase KPC-2 assessed as residual activity at 25 to 200 uM after 72 hrs by diode array spectrophotometry.
A further assay relates to Klebsiella pneumoniae. As to the kind of experiment: Antimicrobial activity against Klebsiella pneumoniae 1534 harboring beta lactamase KPC-2 by CLSI method. It counts as functional. The procedure, abridged:
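[…] agar dilution MICs per CLSI, using a Steers replicator spotting 10^4 CFU per spot. For clavulanic acid and sulbactam, ampicillin was fixed at 50 mg/liter while inhibitor was increased. Piperacillin-tazobactam was tested at 8:1. Test inhibitors were held at 4 mg/liter while piperacillin, imipenem or cefotaxime was increased.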

The test system of assay [8] is Escherichia coli. As to the kind of experiment: Antimicrobial activity against Escherichia coli DH10B harboring beta lactamase KPC-2 by CLSI method. The note with it: K-12 DH10B.
The subject of assay [9] is Escherichia coli. Put plainly: Antimicrobial activity against Escherichia coli DH10B by CLSI method. The settings on record: K-12 DH10B.
The nature of assay [10]: (§1) Activity at Escherichia coli DH10B beta-lactamase KPC-2 by diode array spectrophotometry. Also noted: species or system Escherichia coli str. K-12 substr. DH10B.
Assay [11] deals with Escherichia coli str. K-12 substr. DH10B. The assay is described as §1.
Assay [12] has the same test system. As to the kind of experiment: Ratio of Kcat to Km for Escherichia coli DH10B beta-lactamase KPC-2. A digest of the protocol: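 Steady-state assay on a diode array spectrophotometer with 10 nM purified KPC-2 and substrates at 5–200 μM, in 10 mM PBS pH 7.4 at room temperature. Spontaneous imipenem hydrolysis was subtracted. Vmax and Km came from a nonlinear least-squares Michaelis-Menten fit.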

As usually defined, the Km is the concentration of substrate that gives half-maximal velocity. With `CC1(C)[C@H](C(=O)O)N2C(=O)C[C@H]2S1(=O)=O`, the Km in assay [1] is 135 µM. Further, the kinact/Km in assay [2] came out at 1200 M⁻¹ s⁻¹. Further, in [3], the kcat/kinact came to 1000. In addition, the Activity in assay [4] amounted to 50%.
As for `C[C@]1(Cn2ccnn2)[C@H](C(=O)O)N2C(=O)C[C@H]2S1(=O)=O`, the Km in assay [1] amounted to 78.5 µM. In addition, the kinact/Km in [2] was 2500 M⁻¹ s⁻¹. The kcat/kinact in assay [3] was determined as 500. Moreover, the Activity in assay [4] stood at 50%.
What is called residual activity is the share of the control activity or signal that is left under treatment. In the case of `O=C(O)C1=CSC2/C(=C\c3cc4n(n3)CSC4)C(=O)N12` (stereo not given), in assay [1], the Km turned out to be 0.06 µM. In addition, the kinact/Km in assay [2] came out at 180000 M⁻¹ s⁻¹. In assay [3], the kcat/kinact was found to be 250. For the same compound, the inhibition entry in assay [5] is “Active”. In assay [6], the residual activity turned out to be 20%.
In the case of `O=C(O)[C@H]1/C(=C/CO)O[C@@H]2CC(=O)N21`, the Activity in assay [7] amounted to 5%. In addition, the Km in assay [1] amounted to 8.4 µM. In addition, in assay [2], the kinact/Km came out at 3600 M⁻¹ s⁻¹. Moreover, the kcat/kinact in assay [3] was 2500.
By MIC is commonly meant the lowest concentration found to suppress growth. Low readings indicate a more susceptible organism, high ones a less susceptible organism. For `CC1(C)S[C@@H]2[C@H](NC(=O)[C@H](N)c3ccccc3)C(=O)N2[C@H]1C(=O)O` [AMPICILLIN], the MIC is 8190 µg/mL (≈ 23400 µM) with Klebsiella pneumoniae, 4100 µg/mL (≈ 11700 µM) against Escherichia coli [8] and 1 µg/mL (≈ 2.86 µM) against Escherichia coli [9].
What is called pKi is the Ki on a negative log10 scale, so that one unit is a factor of ten. Low readings indicate a high Ki, high ones a low Ki. What is called kcat is the number of substrate molecules converted per active site and unit of time at saturation. Take `CO/N=C(\C(=O)N[C@@H]1C(=O)N2C(C(=O)O)=C(COC(C)=O)CS[C@H]12)c1csc(N)n1` [CEFOTAXIME]: the MIC with Klebsiella pneumoniae is 16 µg/mL (≈ 35.1 µM); against Escherichia coli [8] it was 8 µg/mL (≈ 17.6 µM); in the assay on Escherichia coli [9], 0.06 µg/mL (≈ 0.132 µM). The compound also showed a pKi in assay [10] of 3.92. In assay [11], the kcat stood at 78 s⁻¹. Moreover, the kcat/Km in assay [12] is 0.6 µM/s.
For the compound `C[C@@H](O)[C@H]1C(=O)N2C(C(=O)O)=C(SCCNC=N)C[C@H]12` [IMIPENEM ANHYDROUS], the MIC in the assay on Klebsiella pneumoniae and against Escherichia coli [8] was 8 µg/mL (≈ 26.7 µM) throughout. The pKi in [10] was 4.72. Also, in assay [11], the kcat turned out to be 19 s⁻¹. The kcat/Km in assay [12] came out at 1 µM/s.
In assay [10], `O=C(Cc1cccs1)N[C@@H]1C(=O)N2C(C(=O)O)=C(/C=C/c3ccc([N+](=O)[O-])cc3[N+](=O)[O-])CS[C@H]12` [NITROCEFIN] showed a pKi of 5.30. In assay [11], the kcat turned out to be 30 s⁻¹. Further, in [12], the kcat/Km came out at 6.4 µM/s.
For `CCN1CCN(C(=O)N[C@@H](C(=O)N[C@@H]2C(=O)N3[C@@H]2SC(C)(C)[C@@H]3C(=O)O)c2ccccc2)C(=O)C1=O` [PIPERACILLIN], the minimal inhibitory concentration (MIC) against Klebsiella pneumoniae is 1020 µg/mL (≈ 1980 µM); in the assay on Escherichia coli [8], 1020 µg/mL (≈ 1980 µM); in the assay with Escherichia coli [9] it was 2 µg/mL (≈ 3.86 µM). In [10], this compound showed a negative-log Ki (pKi) of 4.80. Further, the catalytic constant (kcat) in assay [11] came out at 17 s⁻¹. The kcat/Km in assay [12] turned out to be 1.1 µM/s.
